Measured values as given in ChEMBL document CHEMBL1125832, “Synthesis and dopaminergic activity of 3-substituted 1-(aminomethyl)-3,4-dihydro-5,6-dihydroxy-1H-2-benzopyrans: characterization of an auxiliary binding region in the D1 receptor” (J Med Chem, 1991).

How the values were obtained:
[1] = biological target: T1, D(1A) dopamine receptor (Rattus norvegicus, UniProt P18901); assay: Binding affinity using [125 I] SCH 23982 radioligand competitive binding assay on dopamine receptor D1
[2] = biological target: T2, Adrenergic receptor alpha-1 (Rattus norvegicus, UniProt P15823+P23944+P43140); assay: Binding affinity towards alpha-1 adrenergic receptor using [3H]prazosin as radioligand in competitive binding assay; format: protein assay
T2 sequence (P15823 whole entry): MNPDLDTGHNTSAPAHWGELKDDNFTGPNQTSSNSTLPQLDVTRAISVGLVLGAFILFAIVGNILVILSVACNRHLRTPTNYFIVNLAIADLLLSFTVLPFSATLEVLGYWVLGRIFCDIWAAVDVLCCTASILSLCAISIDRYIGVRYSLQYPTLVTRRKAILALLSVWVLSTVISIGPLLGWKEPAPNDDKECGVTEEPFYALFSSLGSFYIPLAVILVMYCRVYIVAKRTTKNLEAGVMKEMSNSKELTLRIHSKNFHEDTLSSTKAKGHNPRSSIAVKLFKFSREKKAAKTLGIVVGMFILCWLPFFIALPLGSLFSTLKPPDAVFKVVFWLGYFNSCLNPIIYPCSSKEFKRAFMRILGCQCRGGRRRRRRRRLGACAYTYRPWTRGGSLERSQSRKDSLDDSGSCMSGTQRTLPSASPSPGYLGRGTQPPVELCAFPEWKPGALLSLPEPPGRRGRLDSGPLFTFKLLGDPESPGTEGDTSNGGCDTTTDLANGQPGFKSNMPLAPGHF
T2 sequence (P23944 whole entry): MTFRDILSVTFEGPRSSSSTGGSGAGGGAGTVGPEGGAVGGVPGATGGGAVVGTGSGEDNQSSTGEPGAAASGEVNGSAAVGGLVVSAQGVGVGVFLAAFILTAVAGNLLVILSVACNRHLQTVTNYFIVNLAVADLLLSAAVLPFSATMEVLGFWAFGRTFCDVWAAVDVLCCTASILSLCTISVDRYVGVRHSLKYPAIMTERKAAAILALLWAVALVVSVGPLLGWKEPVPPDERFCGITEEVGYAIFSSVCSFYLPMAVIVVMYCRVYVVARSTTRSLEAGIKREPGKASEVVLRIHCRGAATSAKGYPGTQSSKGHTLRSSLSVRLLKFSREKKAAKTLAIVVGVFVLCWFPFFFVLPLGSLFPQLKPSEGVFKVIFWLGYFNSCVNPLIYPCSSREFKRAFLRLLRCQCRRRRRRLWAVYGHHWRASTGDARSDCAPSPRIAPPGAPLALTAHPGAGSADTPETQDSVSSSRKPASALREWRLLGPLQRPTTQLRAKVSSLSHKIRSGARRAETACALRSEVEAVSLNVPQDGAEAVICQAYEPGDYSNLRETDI
T2 sequence (P43140 whole entry): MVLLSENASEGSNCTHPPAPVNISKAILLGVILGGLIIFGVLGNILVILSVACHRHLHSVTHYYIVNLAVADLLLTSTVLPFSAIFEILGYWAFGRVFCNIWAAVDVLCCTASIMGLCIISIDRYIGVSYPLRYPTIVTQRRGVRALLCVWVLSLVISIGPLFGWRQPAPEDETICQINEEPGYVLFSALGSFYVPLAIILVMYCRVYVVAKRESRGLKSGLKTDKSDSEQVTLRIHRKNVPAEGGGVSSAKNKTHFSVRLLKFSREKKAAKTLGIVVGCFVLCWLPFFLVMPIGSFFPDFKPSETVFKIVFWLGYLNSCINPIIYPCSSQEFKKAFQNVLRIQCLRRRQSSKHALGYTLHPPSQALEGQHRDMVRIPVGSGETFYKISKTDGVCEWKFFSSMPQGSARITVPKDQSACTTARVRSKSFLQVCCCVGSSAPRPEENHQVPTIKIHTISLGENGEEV
How it was run: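 Frozen rat cortex membranes (300g then 48000g spins) in Tris pH 7.4 buffer with salts and ascorbate. [3H]prazosin at 1.0 nM final; nonspecific binding with 10 μM phentolamine. Incubated 45 min at 37 °C, then filtered. Ki via Cheng-Prusoff.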

[3] = biological target: T1, D(1A) dopamine receptor; assay: Inhibition of Dopamine receptor D1 activity by functional cyclase assay using cell free homogenate of rat striatum; format: tissue-based
How it was run: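 Adenylate cyclase stimulation in cell-free homogenate of rat striatum. EC50 is the concentration giving half-maximal stimulation of cAMP production.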

[4] = biological target: T3, 5-hydroxytryptamine receptor 1A (Rattus norvegicus, UniProt P19327); assay: Binding affinity towards 5-hydroxytryptamine 1A receptor using [3H]8-OH-DPAT as radioligand in competitive binding assay
T3 sequence (P19327 whole entry): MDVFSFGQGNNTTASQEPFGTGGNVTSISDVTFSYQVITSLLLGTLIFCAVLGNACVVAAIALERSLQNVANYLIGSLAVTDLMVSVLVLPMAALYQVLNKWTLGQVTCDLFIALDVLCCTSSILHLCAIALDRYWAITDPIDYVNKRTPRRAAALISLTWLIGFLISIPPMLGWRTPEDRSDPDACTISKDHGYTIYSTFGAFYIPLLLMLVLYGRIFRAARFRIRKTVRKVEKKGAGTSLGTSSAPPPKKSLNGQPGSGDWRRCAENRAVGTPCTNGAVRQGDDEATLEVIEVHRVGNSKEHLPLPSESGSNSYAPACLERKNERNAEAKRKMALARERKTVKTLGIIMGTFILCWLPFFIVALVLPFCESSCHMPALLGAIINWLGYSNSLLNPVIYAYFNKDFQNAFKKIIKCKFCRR
How it was run: (§1)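 Rat anterior cortex membranes, pelleted and preincubated 30 min at 37 °C in 50 mM Tris-HCl pH 7.7, 4 mM CaCl2, 10 μM pargyline. Label [3H]8-OH-DPAT, 800 pM final; nonspecific binding with 10 μM spiroxatrine. Ki derived from IC50 by Cheng-Prusoff; mean with SEM range.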

[5] = Intrinsic activity relative to dopamine at D-2 receptor.; format: functional
[6] = biological target: T4, D(2) dopamine receptor (Rattus norvegicus, UniProt P61169); assay: Binding affinity using [3H]-spiperone radioligand competitive binding assay against dopamine receptor D2
How it was run: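 Rat striatal membranes in Tris pH 7.4 buffer with salts and ascorbate. [3H]spiperone at 300 pM final; nonspecific binding with 10 μM YM-09151-2. Incubated 20 min at 37 °C, then filtered. Ki derived from IC50 by Cheng-Prusoff.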

[7] = biological target: T4, D(2) dopamine receptor; assay: Concentration required to inhibit 50% dopamine receptor D2 in a cell free homogenate of intermediate lobe of pituitary gland; format: functional
[8] = system: Rattus norvegicus; assay: Rat rotation experiments were conducted to evaluate rational behavior of the rats by administering at a dose of 2.0 umol/kg subcutaneously; format: functional
How it was run: (§2)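 Rats with unilateral 6-hydroxydopamine lesions of the nigrostriatal bundle. Compound given subcutaneously or orally at the stated dose. Net contralateral rotations counted over 2 h after dosing and reported as mean ± SEM; negative values indicate ipsilateral turning.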

[9] = system: Rattus norvegicus; assay: Rat rotation experiments were conducted to evaluate rational behavior of the rats by administering at a dose of 1.0 umol/kg subcutaneously; format: functional; how it was run: as §2
[10] = biological target: T3, 5-hydroxytryptamine receptor 1A; assay: Binding affinity was evaluated by using [3H]8-OH-DPAT radioligand by using competitive binding assay on 5-hydroxytryptamine 1A receptor; how it was run: as §1
[11] = system: Rattus norvegicus; assay: (§3) Rat rotation experiments were conducted to evaluate rational behavior of the rats by administering at a dose of […] subcutaneously; format: functional
[12] = system: Rattus norvegicus; assay: as §3; format: functional; remark: listed apart in the source

T1 sequence (P18901 whole entry): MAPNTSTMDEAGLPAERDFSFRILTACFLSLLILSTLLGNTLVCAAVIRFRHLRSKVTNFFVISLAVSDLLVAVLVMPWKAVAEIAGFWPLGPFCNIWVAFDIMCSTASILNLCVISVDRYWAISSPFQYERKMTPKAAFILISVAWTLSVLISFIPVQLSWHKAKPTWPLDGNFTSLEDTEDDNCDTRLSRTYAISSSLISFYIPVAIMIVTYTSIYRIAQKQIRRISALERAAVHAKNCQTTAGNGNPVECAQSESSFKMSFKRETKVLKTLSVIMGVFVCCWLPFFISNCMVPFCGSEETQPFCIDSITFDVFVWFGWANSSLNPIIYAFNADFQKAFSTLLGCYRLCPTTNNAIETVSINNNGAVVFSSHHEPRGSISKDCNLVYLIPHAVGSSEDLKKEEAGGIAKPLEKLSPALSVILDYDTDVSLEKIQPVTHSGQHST
T4 sequence (P61169 whole entry): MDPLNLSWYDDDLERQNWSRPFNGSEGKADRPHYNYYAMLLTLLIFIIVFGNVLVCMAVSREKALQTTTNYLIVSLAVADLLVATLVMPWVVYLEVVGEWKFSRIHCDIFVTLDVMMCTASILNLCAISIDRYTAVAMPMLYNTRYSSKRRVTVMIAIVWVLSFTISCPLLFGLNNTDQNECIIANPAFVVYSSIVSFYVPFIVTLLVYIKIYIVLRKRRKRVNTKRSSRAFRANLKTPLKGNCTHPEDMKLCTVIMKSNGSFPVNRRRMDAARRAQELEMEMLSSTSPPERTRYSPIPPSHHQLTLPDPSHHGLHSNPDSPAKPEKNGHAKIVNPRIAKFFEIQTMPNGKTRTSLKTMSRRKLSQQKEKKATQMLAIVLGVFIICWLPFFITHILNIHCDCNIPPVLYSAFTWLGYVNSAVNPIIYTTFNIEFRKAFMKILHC

SMILES | Ki [1] [µM] | Ki [2] [µM] | EC50 [3] [µM] | Ki [4] [µM] | Intrinsic activity [5] [%] | Ki [6] [µM] | EC50 [7] [µM] | Ki [10] [µM] | Activity [8] | Activity [9] | Activity [11] | Activity [12]
NC[C@H]1O[C@@H](c2ccccc2)Cc2c1ccc(O)c2O | – | 6.06 | – | > 20 | 96 | 4.61 | 2.85 | – | -22 | – | – | –
CC(C)(C)C1Cc2c(ccc(O)c2O)[C@H](CN)O1 (stereo partly drawn) | 0.0318 | > 10 | 0.0523 | – | – | 8.19 | > 10 | > 20 | – | – | 354 | 671
C=CCNC[C@@H]1OC(C2CCCCC2)Cc2c1ccc(O)c2O (stereo partly drawn) | 1.54 | > 10 | 0.0303 | > 20 | – | – | – | – | – | – | 667 | –

The next lines start with results.

Ki [1] [µM] | Ki [2] [µM] | EC50 [3] [µM] | Ki [4] [µM] | Intrinsic activity [5] [%] | Ki [6] [µM] | EC50 [7] [µM] | Ki [10] [µM] | SMILES | Activity [8] | Activity [9] | Activity [11] | Activity [12]
0.0054 | > 10 | 0.0017 | > 20 | 85 | 1.12 | 7.03 | – | NC[C@@H]1OC(C2CCCCC2)Cc2c1ccc(O)c2O (stereo partly drawn) | – | – | – | –
– | > 10 | – | 2.55 | 98 | – | – | – | NC[C@@H]1O[C@H](c2ccccc2)Cc2c1ccc(O)c2O | 1525 | 1113 | – | –
– | 10.8 | – | 18.1 | 101 | 0.776 | 3.91 | – | NC[C@@H]1OC(c2ccccc2)Cc2c1ccc(O)c2O (stereo partly drawn) | – | 53 | 895 | –
